Results gathered from unrelated publications.
Compare with care: the assays were run in different laboratories.

SMILES | host | sample | route | dose | setting | Cmax
N#C[C@@]12C[C@@H]1[C@@H](n1cnc3c(N[C@@H](C4CCC4)C4CC4)nc(I)nc31)[C@H](O)[C@@H]2O | male Wistar rat | plasma | oral | 1 mg/kg | – | 6.73 ng/mL
CC1(CN)CCN(c2cnc3c(Sc4ccncc4Cl)n[nH]c3n2)CC1 | male Sprague-Dawley rat | plasma | oral | 10 mg/kg | – | 142 ng/mL
C[C@H]1[C@@H](O)O[C@@H]2O[C@@]3(C)CC[C@H]4[C@H](C)CC[C@@H]1[C@@]24OO3 | Sprague-Dawley rat | plasma | oral | 10 mg/kg | – | 227 ng/mL
CC(=Nc1ccc(N=Cc2cnccn2)cc1)N(C)C | male Sprague-Dawley rat | plasma | oral | 200 mg/kg | – | 397 ng/mL
O=C1c2ccncc2C(=O)c2c1[nH]c1ccccc21 | rat | plasma | intravenous | 1 mg/kg | single dose | 3.25 µM
O=c1cc(-c2ccc(O)c(O)c2)oc2cc(O)cc(O)c12 | male Sprague-Dawley rat | plasma | oral | 30 mg/kg | – | 40.1 ng/mL
Cc1c(C(=O)O)ccc2c3n(nc12)[C@@H]1[C@H](C3)N(CC2CC2)[C@@]2(C(=O)Nc3cc(Cl)ccc32)[C@H]1c1cccc(Cl)c1F | male rat | plasma | oral | 2 mg/kg | – | 5.7 µM
O=C1CC[C@H](N2Cc3cc(N4CCN(CC5CCN(c6ccc([C@@H]7c8ccc(O)cc8CC[C@@H]7c7ccccc7)cc6)CC5)CC4)ccc3C2=O)C(=O)N1 | male Sprague-Dawley rat | plasma | oral | 20 mg/kg | fed | 1040 ng/mL
COc1ccc2cc3n(c(=O)c2c1OC)CCc1cc2c(cc1-3)OCO2 | male Sprague-Dawley rat | blood | oral | 50 mg/kg | – | 233 ng/mL
O=C(C=Cc1ccccc1)Nc1cc(-c2ccnc(N3CCC(O)CC3)c2)ccn1 | female Sprague-Dawley rat | plasma | intravenous | 5 mg/kg | – | 324 ng/mL
Nc1ccc(/C=C/C(=O)NCc2cc3cc(-c4ccc(C(=O)N5CCC(F)(F)CC5)cc4)cc(-c4ccc(F)cc4)c3o2)cn1 | rat | plasma | oral | 3 mg/kg | – | 5990 ng/mL
